Measurements from ChEMBL document CHEMBL1126841, “Synthesis and structure-activity relationships of 1-acyl-4-((2-methyl-3-pyridyl)cyanomethyl)piperazines as PAF antagonists” (J Med Chem, 1993).

Tests used:
Oryctolagus cuniculus [1] = organism: Oryctolagus cuniculus; test: In vitro inhibition of PAF-induced platelet aggregation in male rabbits
Mus musculus [2] = test: Tested for dose required to inhibit endotoxin-induced mortality by 50 % when administered intravenously in endotoxin-induced mortality (EIM) mice; assay type: functional; conditions: iv, read-out: ID50 (the source's name)
Method in brief: (§1)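 Groups of 10 male Swiss mice (22-26 g) were dosed iv (saline vehicle) 5 min or po (1% Tween 80 vehicle) 30 min before tail-vein injection of E. coli 0111:B4 endotoxin, 20 mg/kg. Mortality was scored at 7 days versus vehicle controls. ID50 was obtained by linear regression of a single curve of at least four points.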

Mus musculus [3] = test: Tested for dose required to inhibit antigen-induced mortality by 50 % when administered intravenously in active anaphylactic shock (AAS) mice.; assay type: functional; conditions: iv, read-out: ID50 (the source's name)
Method in brief: (§2)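 Male Swiss mice (30 g, groups of 10) were sensitized by ip injection of 1 mL saline containing 1 mg bovine serum albumin, then challenged with BSA. Compound was given iv 5 min or po 30 min before challenge. Survival was recorded 60 min after BSA. ID50 (dose inhibiting mortality by 50%) was obtained by linear regression of a single curve of at least four points.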

[4] = target: Platelet-activating factor receptor (Mus musculus) (UniProt Q62035); test: Dose required to inhibit PAF-induced mortality by 50% in mice; assay type: functional; conditions: Mus sp.
Method in brief: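 Male Swiss mice (22-26 g), groups of 10; test compound given po (20 mL/kg), controls 1% Tween 80. 60 min later, C18-PAF 100 µg/kg plus propanolol 1 mg/kg injected into a lateral tail vein. Mortality scored 2 h after PAF; % inhibition vs controls. ID50 from linear regression of one curve, ≥4 points. Initial dose 3 mg/kg; further doses only if >50% inhibition.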

Mus musculus [5] = test: Tested for dose required to inhibit endotoxin-induced mortality by 50 % when administered perorally in endotoxin-induced mortality (EIM) mice; assay type: functional; conditions: po, read-out: ID50 (the source's name)
Method in brief: as §1

[6] = target: Platelet-activating factor receptor (Rattus norvegicus) (UniProt P46002); test: Intravenous dose required to reduce the arterial blood pressure caused by PAF by 50% in rats; assay type: functional
Method in brief: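 Male Sprague-Dawley rats (180-220 g) under pentobarbital anesthesia (50 mg/kg ip); carotid blood pressure recorded. Compound in saline given iv (femoral vein) 3 min before PAF 0.5 µg/kg iv; controls got vehicle. % inhibition of hypotension vs controls. ID50 from linear regression of one curve, ≥4 doses, each the mean of ≥2 independent experiments.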

Rattus norvegicus [7] = test: Tested for dose required to inhibit endotoxin-induced mortality by 50 % when administered intravenously in endotoxin-induced mortality (EIM) in rats; assay type: functional; conditions: iv, read-out: ID50 (the source's name)
Method in brief: as §1, with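 “Sprague-Dawley rats (150-175” for “Swiss mice (22-26”, “0127:B8” for “0111:B4”, “5” for “20”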

Rattus norvegicus [8] = test: Tested for dose required to inhibit endotoxin-induced mortality by 50 % when administered perorally in endotoxin-induced mortality (EIM) in rats; assay type: functional; conditions: po, read-out: ID50 (the source's name)
Method in brief: as §1, with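 “Sprague-Dawley rats (150-175” for “Swiss mice (22-26”, “0127:B8” for “0111:B4”, “5” for “20”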

Mus musculus [9] = test: Tested for dose required to inhibit antigen-induced mortality by 50 % when administered perorally in active anaphylactic shock (AAS) mice.; assay type: functional; conditions: po, read-out: ID50 (the source's name)
Method in brief: as §2

Rattus norvegicus [10] = test: Tested for dose required to inhibit endotoxin-induced mortality by 50 % when administered perorally in endotoxin-induced mortality (EIM) rats; assay type: functional; conditions: po, read-out: ID50 (the source's name)
Method in brief: as §1, with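 “Sprague-Dawley rats (150-175” for “Swiss mice (22-26”, “0127:B8” for “0111:B4”, “5” for “20”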

Mus musculus [11] = test: Tested for dose required to inhibit antigen-induced mortality by 50 % when administered intravenously in active anaphylactic shock (AAS) mice; assay type: functional; conditions: iv, read-out: ID50 (the source's name)
Method in brief: as §2

Mus musculus [12] = test: Tested for dose required to inhibit antigen-induced mortality by 50 % when administered perorally in active anaphylactic shock (AAS) mice; assay type: functional; conditions: po, read-out: ID50 (the source's name)
Method in brief: as §2

Rattus norvegicus [13] = test: Tested for dose required to inhibit endotoxin-induced mortality by 50 % when administered intravenously in endotoxin-induced mortality (EIM) rats; assay type: functional; conditions: iv, read-out: ID50 (the source's name)
Method in brief: as §1, with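 “Sprague-Dawley rats (150-175” for “Swiss mice (22-26”, “0127:B8” for “0111:B4”, “5” for “20”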

[14] = Inhibition of PAF-induced platelet aggregation
Oryctolagus cuniculus [15] = organism: Oryctolagus cuniculus; test: In vitro inhibition of PAF-induced platelet aggregation in male rabbits; assay type: functional
Method in brief: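 Platelet-rich plasma from blood spun 250 g, 10 min, 4 °C, diluted with platelet-poor plasma (3000 g, 10 min) to 3.5 × 10^5 platelets/mm3. Aggregation induced with C18-PAF 1.5 × 10^-8 M and read on a dual-channel aggregometer. IC50 as 50% inhibition of maximal aggregation, by linear regression of one curve, ≥4 points, each the mean of 1-3 independent experiments.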

Platelet-activating factor receptor (Mus musculus), sequence (Q62035 whole entry): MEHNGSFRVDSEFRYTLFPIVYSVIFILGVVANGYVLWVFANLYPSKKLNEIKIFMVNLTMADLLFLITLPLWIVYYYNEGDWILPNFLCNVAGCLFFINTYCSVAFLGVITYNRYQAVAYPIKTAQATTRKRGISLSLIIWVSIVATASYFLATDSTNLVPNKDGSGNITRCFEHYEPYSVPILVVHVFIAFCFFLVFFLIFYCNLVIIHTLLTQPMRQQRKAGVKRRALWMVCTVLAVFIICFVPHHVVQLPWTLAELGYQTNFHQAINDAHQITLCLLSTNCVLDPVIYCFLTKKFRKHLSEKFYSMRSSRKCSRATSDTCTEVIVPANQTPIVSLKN
Platelet-activating factor receptor (Rattus norvegicus), sequence (P46002 whole entry): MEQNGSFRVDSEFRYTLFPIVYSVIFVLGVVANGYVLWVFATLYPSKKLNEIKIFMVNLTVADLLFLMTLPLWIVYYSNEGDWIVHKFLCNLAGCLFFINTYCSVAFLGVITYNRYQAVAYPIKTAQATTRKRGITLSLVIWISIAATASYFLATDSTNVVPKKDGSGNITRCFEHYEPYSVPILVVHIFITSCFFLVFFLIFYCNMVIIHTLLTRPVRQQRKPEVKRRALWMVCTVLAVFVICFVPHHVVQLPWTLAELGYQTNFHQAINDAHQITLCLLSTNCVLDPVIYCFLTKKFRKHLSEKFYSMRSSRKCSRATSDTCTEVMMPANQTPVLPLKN

SMILES	ID50 [4] [mg/kg]	ID50 [6] [mg/kg]	also measured
N#CC(c1cccnc1)N1CCN(C(=O)CC(O)(c2ccccc2)c2ccccc2)CC1 (stereo not drawn)			IC50 (Oryctolagus cuniculus [1]): 0.021 µM
Cc1ncccc1C(C#N)N1CCN(C(=O)CNC(c2ccccc2)c2ccccc2)CC1 (stereo not drawn)	0.3	0.021	ED50 (Mus musculus [2]): 1.4 mg/kg; ED50 (Mus musculus [3]): 0.51 mg/kg; ED50 (Mus musculus [5]): 9 mg/kg; ED50 (Rattus norvegicus [7]): 0.28 mg/kg; ED50 (Rattus norvegicus [8]): 1.4 mg/kg; ED50 (Mus musculus [9]): 2.7 mg/kg
COC(=O)NC(CC(=O)N1CCN(C(C#N)c2cccnc2C)CC1)c1ccccc1 (stereo not drawn)	0.044	0.015	ED50 (Rattus norvegicus [10]): 1 mg/kg; ED50 (Mus musculus [2]): 1.7 mg/kg; ED50 (Mus musculus [11]): 0.19 mg/kg; ED50 (Mus musculus [5]): 7.5 mg/kg; ED50 (Mus musculus [12]): 2.7 mg/kg; ED50 (Rattus norvegicus [13]): 0.11 mg/kg
N#CC(c1cccnc1)N1CCN(C(=O)CNC(c2ccccc2)c2ccccc2)CC1 (stereo not drawn)	5.9	0.023	IC50 [14]: 0.0091 µM
N#CC(c1cccnc1)N1CCN(C(=O)CC(c2ccccc2)c2ccccc2)CC1 (stereo not drawn)			IC50 [14]: 0.02 µM
Cc1ncccc1C(C#N)N1CCN(C(=O)CC(c2ccccc2)N2C(=O)CCC2=O)CC1 (stereo not drawn)	0.71	0.042	IC50 (Oryctolagus cuniculus [15]): 0.069 µM
Cc1nnc2n1-c1sc(CCC(=O)N3CCOCC3)cc1C(c1ccccc1Cl)=NC2 [APAFANT]			ED50 (Rattus norvegicus [10]): 1.4 mg/kg; ED50 (Mus musculus [2]): 1.7 mg/kg; ED50 (Mus musculus [11]): 1.7 mg/kg; ED50 (Mus musculus [5]): 13.2 mg/kg; ED50 (Mus musculus [12]): 0.8 mg/kg; ED50 (Rattus norvegicus [13]): 0.47 mg/kg
N#CC(c1cccnc1)N1CCN(C(=O)CCNC(c2ccccc2)c2ccccc2)CC1 (stereo not drawn)			IC50 [14]: 0.053 µM
N#CC(c1cccnc1)N1CCN(C(=O)C=C(c2ccccc2)c2ccccc2)CC1 (stereo not drawn)			IC50 (Oryctolagus cuniculus [1]): 0.01 µM
Cc1ncccc1C(C#N)N1CCN(C(=O)CNC(c2ccc(F)cc2)c2ccc(F)cc2)CC1 (stereo not drawn)	3	0.049	
CNC(=O)C(CC(=O)N1CCN(C(C#N)c2cccnc2C)CC1)c1ccccc1 (stereo not drawn)	0.78	0.05	
CC(=O)NC(CC(=O)N1CCN(C(C#N)c2cccnc2C)CC1)c1ccccc1 (stereo not drawn)	0.09	0.035	
Cc1ncccc1C(C#N)N1CCN(C(=O)CC(c2ccccc2)n2cccc2)CC1 (stereo not drawn)	1	0.014	
Cc1ncccc1C(C#N)N1CCN(C(=O)CC(c2ccccc2)c2ccccc2)CC1 (stereo not drawn)	0.9	0.015	
COC(=O)N(Cc1ccccc1)C(CC(=O)N1CCN(C(C#N)c2cccnc2C)CC1)c1ccccc1 (stereo not drawn)	3	0.066	
CCc1ncccc1C(C#N)N1CCN(C(=O)CNC(c2ccccc2)c2ccccc2)CC1 (stereo not drawn)	0.7	0.063	
Cc1ncccc1C(C#N)N1CCN(C(=O)CC(O)(c2ccc(F)cc2)c2ccc(F)cc2)CC1 (stereo not drawn)	> 3	0.051	
